Data as given in ChEMBL document CHEMBL3861971, “Cinnamoyloxy-mammeisin Isolated from Geopropolis Attenuates Inflammatory Process by Inhibiting Cytokine Production: Involvement of MAPK, AP-1, and NF-κB” (J Nat Prod, 2016).
The source made the active and inactive calls. The rule behind the calls is not given here.

Key:
[1] = test system: Mus musculus; test: Antiinflammatory activity in specific pathogen-free C57BL/6 mouse assessed as inhibition of carrageenan-induced neutrophil migration into peritoneal cavity at 300 ug/kg, administered subcutaneously for 30 mins prior to carrageenan challenge measured after 4 hrs using Neubauer chamber by optical microscopic analysis; assay type: functional
How it was run: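 Male C57BL/6 SPF mice (20–22 g) pretreated sc (vehicle 1% DMSO in PBS), 30 min before ip carrageenan 500 µg/cavity. Peritoneal neutrophils determined 4 h later. Differential count of 100 cells by optical microscopy (100×). Expressed as neutrophils per cavity.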

[2] = species: Mus musculus; test: Cytotoxicity against mouse RAW264.7 cells at 6 uM measured after 4 hrs by MTT assay; assay type: toxicity, cell-based; settings: raw264.7, 4 h
How it was run: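 RAW 264.7 cells (2×10^5/well, overnight) exposed to 6 µM for 4 h. MTT 1 mg/mL in RPMI added for 2 h. Formazan taken up in absolute ethanol and absorbance read at 540 nm.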

[3] = test system: Mus musculus; test: (§1) Antiinflammatory activity in specific pathogen-free C57BL/6 mouse assessed as inhibition of carrageenan-induced leukocyte adhesion in mesenteric venules at 300 ug/kg administered subcutaneously for 30 mins prior to carrageenan challenge measured after 4 hrs by intravital microscopy; assay type: functional
[4] = test system: Mus musculus; test: Antiinflammatory activity in specific pathogen-free C57BL/6 mouse assessed as inhibition of mBSA-induced neutrophil migration into joint cavity at 100 ug/kg, administered post 21 days of immunization subcutaneously for 30 mins prior to mBSA challenge measured after 6 hrs by cell counting method; assay type: functional
How it was run: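 C57BL/6 SPF males immunized sc with mBSA 500 µg in Complete Freund's adjuvant/PBS emulsion, boosted days 7 and 14 with Incomplete Freund's adjuvant plus mBSA. Compound given sc 30 min before ia mBSA 30 µg/joint on day 21. At 6 h joint cavity washed with PBS/EDTA, then total and differential leukocyte counts.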

[5] = target: MAP kinase p38 (Mus musculus) (UniProt P47811+O08911+Q9WUI1+Q9Z1B7); test: Inhibition of MAPK p38 phosphorylation in peptidoglycan-stimulated mouse RAW264.7 cells at 6 uM pretreated for 30 mins followed by peptidoglycan stimulation for 15 mins by Western blot method; assay type: cell-based
How it was run: (§2)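 RAW 264.7 cells (2×10^6/well) pretreated with 6 µM 30 min before PG 5 µg/mL. Lysed with RIPA plus protease/phosphatase inhibitors after 15 min of stimulation. Phospho-ERK1/2, SAPK/JNK and p38 detected by Western blot with chemiluminescence. n = 3 or 4.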

[6] = species: Mus musculus; test: Cytotoxicity against mouse RAW264.7 cells assessed as induction of apoptosis at 6 uM measured after 4 hrs by Annexin V-FTIC/propidium iodide staining-based flow cytometric analysis; assay type: toxicity, cell-based; settings: raw264.7, 4 h
How it was run: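 RAW 264.7 cells (2×10^6/well, overnight) exposed to 6 µM for 4 h, then washed into annexin buffer. Stained with annexin V-FITC (1:50, 4 °C, 20 min) and then PI (1:100). Analysed by flow cytometry, about 10 000 gated events. Three to four separate experiments.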

[7] = target: Mitogen-activated protein kinase 1 and 3 (ERK2 and ERK1) (Mus musculus) (UniProt P63085+Q63844); test: Inhibition of ERK1/2 phosphorylation in peptidoglycan-stimulated mouse RAW264.7 cells at 6 uM pretreated for 30 mins followed by peptidoglycan stimulation for 15 mins by Western blot method; assay type: cell-based; how it was run: as §2
Chain of Mitogen-activated protein kinase 1 and 3 (ERK2 and ERK1) (Mus musculus) (P63085 whole entry, looked up): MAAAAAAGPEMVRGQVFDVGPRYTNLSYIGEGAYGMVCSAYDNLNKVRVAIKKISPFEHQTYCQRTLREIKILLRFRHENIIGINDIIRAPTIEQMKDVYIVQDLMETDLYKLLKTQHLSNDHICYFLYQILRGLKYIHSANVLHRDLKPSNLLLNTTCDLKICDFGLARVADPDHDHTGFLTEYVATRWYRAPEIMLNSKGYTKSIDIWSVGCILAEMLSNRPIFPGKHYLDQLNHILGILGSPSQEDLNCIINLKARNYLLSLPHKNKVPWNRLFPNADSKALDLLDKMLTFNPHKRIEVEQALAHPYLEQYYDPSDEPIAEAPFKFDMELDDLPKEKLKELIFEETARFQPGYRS
Chain of Mitogen-activated protein kinase 1 and 3 (ERK2 and ERK1) (Mus musculus) (Q63844 whole entry, looked up): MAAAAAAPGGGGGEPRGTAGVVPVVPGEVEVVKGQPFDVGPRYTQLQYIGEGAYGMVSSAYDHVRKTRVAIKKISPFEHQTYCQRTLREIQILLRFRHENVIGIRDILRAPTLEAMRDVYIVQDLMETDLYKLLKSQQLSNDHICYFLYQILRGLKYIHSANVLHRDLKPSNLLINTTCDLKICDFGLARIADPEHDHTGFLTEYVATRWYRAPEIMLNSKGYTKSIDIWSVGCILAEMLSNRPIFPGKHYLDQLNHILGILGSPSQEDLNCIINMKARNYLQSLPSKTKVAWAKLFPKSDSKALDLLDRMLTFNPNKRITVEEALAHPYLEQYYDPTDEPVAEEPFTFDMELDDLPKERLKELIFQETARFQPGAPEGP

[8] = test system: RAW264.7; test: Inhibition of JNK phosphorylation in peptidoglycan-stimulated mouse RAW264.7 cells at 6 uM pretreated for 30 mins followed by peptidoglycan stimulation for 15 mins by Western blot method; assay type: cell-based; how it was run: as §2
[9] = test system: RAW264.7; test: Antiinflammatory activity in mouse RAW264.7 cells assessed as inhibition of LPS-stimulated CXCL2/MIP-2 release at 0.6 to 6 uM pretreated 30 mins prior to LPS challenge measured after 4 hrs by ELISA; assay type: functional, cell-based
How it was run: (§3)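 RAW 264.7 cells grown in RPMI/10% FBS, plated at 2×10^5/well overnight. Pretreated with 0.6, 2 or 6 µM 30 min before PG 5 µg/mL or LPS 10 ng/mL. Supernatant collected at 4 h for TNF-α and CXCL2/MIP-2 ELISA. Mean ± SEM, n = 3–5.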

[10] = test system: RAW264.7; test: Antiinflammatory activity in mouse RAW264.7 cells assessed as inhibition of LPS-stimulated TNFalpha production at 0.6 to 6 uM pretreated 30 mins prior to LPS challenge measured after 4 hrs by ELISA; assay type: functional, cell-based; how it was run: as §3
[11] = test system: Mus musculus; test: as §1, with “Anti-inflammatory” for “Antiinflammatory”, “rolling into” for “adhesion in”, “2” for “4”, “hrs for 10 mins” for “hrs”, “microscopic analysis” for “microscopy”; assay type: functional
[12] = test system: Mus musculus; test: Antiinflammatory activity in specific pathogen-free C57BL/6 mouse assessed as reduction of mBSA-induced TNF-alpha release in joint cavity at 100 ug/kg, administered post 21 days of immunization subcutaneously for 30 mins prior mBSA challenge measured after 1.5 hrs by ELISA; assay type: functional
How it was run: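 Immunized mice (mBSA/Freund's adjuvant, boosts days 7 and 14) treated sc 30 min before day-21 ia mBSA 30 µg/joint. TNF-α in the joint measured by ELISA 1.5 h after challenge.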

[13] = test system: Mus musculus; test: Anti-inflammatory activity in specific pathogen-free C57BL/6 mouse assessed as reduction in carrageenan-induced TNF-alpha release in peritoneal cavity at 300 ug/kg administered subcutaneously for 30 mins prior to carrageenan challenge measured after 1.5 hrs by ELISA; assay type: functional
How it was run: (§4)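 Mice (male C57BL/6 SPF) dosed sc in 1% DMSO/PBS 30 min ahead of ip carrageenan 500 µg/cavity. Peritoneal cavity sampled at 1.5 h for TNF-α and at 3 h for CXCL2/MIP-2. Levels measured by ELISA, expressed as pg/mL or pg/mg tissue.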

[14] = test system: RAW264.7; test: Antiinflammatory activity in mouse RAW264.7 cells assessed as inhibition of peptidoglycan-stimulated TNFalpha production at 0.6 to 6 uM pretreated 30 mins prior to peptidoglycan challenge measured after 4 hrs by ELISA; assay type: functional, cell-based; how it was run: as §3
[15] = test system: Mus musculus; test: Antiinflammatory activity in specific pathogen-free C57BL/6 mouse assessed as reduction in carrageenan-induced CXCL2/MIP-2 release in peritoneal cavity at 300 ug/kg administered subcutaneously for 30 mins prior to carrageenan challenge measured after 3 hrs by ELISA; assay type: functional; how it was run: as §4
[16] = test system: RAW264.7; test: Inhibition of NFkappaB activation (unknown origin) expressed in mouse RAW264.7 cells at 0.6 to 6 uM pretreated for 30 mins followed by peptidoglycan challenge measured after 4 hrs by luciferase reporter gene assay; assay type: cell-based; settings: Homo sapiens
How it was run: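 RAW 264.7 cells stably carrying an NF-κB-driven luciferase reporter, plated at 3×10^5/well overnight. Pretreated with 0.6–6 µM 30 min before PG 5 µg/mL. Lysed in Tris-NaCl-Tween buffer at 4 h, luciferin reagent added and luminescence read. n = 3–5.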

[17] = test system: Mus musculus; test: Antiinflammatory activity in specific pathogen-free C57BL/6 mouse assessed as reduction in mBSA-induced myeloperoxidase activity in joint cavity at 100 ug/kg administered post 21 days of immunization subcutaneously for 30 mins prior to mBSA challenge measured after 6 hrs by bioluminescence assay; assay type: functional
How it was run: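 mBSA-immunized C57BL/6 mice pretreated sc 30 min before ia mBSA 30 µg/joint. At 6 h, under anesthesia, mice given ip bioluminescent myeloperoxidase probe 100 mg/kg. Joints imaged on IVIS Spectrum, read out as radiance (p/sec/cm²/sr).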

[18] = target: Transcription factor Jun (Mus musculus) (UniProt P05627); test: Inhibition of c-jun phosphorylation in peptidoglycan-stimulated mouse RAW264.7 cells at 6 uM pretreated for 30 mins followed by peptidoglycan stimulation for 30 mins by immunofluorescence method
Chain of Transcription factor Jun (Mus musculus) (P05627 whole entry): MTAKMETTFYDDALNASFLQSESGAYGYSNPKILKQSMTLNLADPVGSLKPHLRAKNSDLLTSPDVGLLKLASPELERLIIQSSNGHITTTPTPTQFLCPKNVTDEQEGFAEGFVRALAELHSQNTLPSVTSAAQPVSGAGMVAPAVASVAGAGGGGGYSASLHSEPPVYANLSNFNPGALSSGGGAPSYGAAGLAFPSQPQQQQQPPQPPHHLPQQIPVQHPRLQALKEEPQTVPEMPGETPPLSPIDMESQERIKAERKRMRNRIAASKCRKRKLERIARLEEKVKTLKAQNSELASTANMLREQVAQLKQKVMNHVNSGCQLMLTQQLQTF

[19] = test system: RAW264.7; test: Antiinflammatory activity in mouse RAW264.7 cells assessed as inhibition of peptidoglycan-stimulated CXCL2/MIP-2 release at 0.6 to 6 uM pretreated 30 mins prior to peptidoglycan challenge measured after 4 hrs by ELISA; assay type: functional, cell-based; how it was run: as §3

CC(C)=CCc1c(O)c(C(=O)CC(C)COC(=O)/C=C/c2ccccc2)c(O)c2c(-c3ccccc3)cc(=O)oc12 (centres undefined)
inhibition [1]: Active | Activity [2]: Non-Toxic | inhibition [3]: Active | inhibition [4]: Active | inhibition [5]: Active | Activity [6]: Non-Toxic | inhibition [7]: Active | inhibition [8]: Active | inhibition [9]: Active | inhibition [10]: Active | inhibition [11]: Active | Activity [12]: Active | Activity [13]: Active | inhibition [14]: Active | Activity [15]: Active | inhibition [16]: Active | Activity [17]: Active | inhibition [18]: Active | inhibition [19]: Active
